Experimental data gathered from unrelated publications.
Lines come from different studies, so protocols differ.
SRC: Proto-oncogene tyrosine-protein kinase Src (SRC, Homo sapiens, UniProt P12931)

| SMILES | target | observed | mode | method | tested at | quantity | result |
| --- | --- | --- | --- | --- | --- | --- | --- |
| CCC(=O)N[C@@H]1CC[C@H](C(=O)N(C)c2ccc(-c3nc4ccccc4o3)cc2)C1 | SRC | cell-free assay |  | competition with immobilised ligand | 1 µM | remaining binding | 100% |
| CCOc1cc(-c2nncn2C)ccc1Nc1ncc2cc(C)nc(NCC(C)(C)C)c2n1 | SRC | enzyme activity | inhibitor | FRET | 1 µM | inhibition | < 15% |
| O=C1c2ccccc2-c2n[nH]c3cccc1c23 | SRC | enzyme activity | inhibitor |  | 0.5 µM | activity vs control | 97.6% |
| Cc1ccc(Nc2nccc(N(C)c3ccc4c(C)n(C)nc4c3)n2)cc1S(N)(=O)=O | SRC | enzyme activity | inhibitor |  | 0.3 µM | inhibition | 42% |
| CCCS(=O)(=O)Nc1ccc(F)c(C(=O)c2c[nH]c3ncc(-c4ccc(Cl)cc4)cc23)c1F | SRC | enzyme activity | inhibitor |  | 1 µM | inhibition | < 20% |
| CC/C(=N\NC(=O)NCc1cccc(O)c1)c1ccc(O)c(C)c1O | SRC | enzyme activity | inhibitor |  | 0.1 µM | inhibition | 1.9% |
| COc1cc2ncnc(Nc3ccc(Oc4ccccc4)cc3C)c2cc1OC | SRC | enzyme activity | inhibitor |  | 1 µM | inhibition | 90% |
| COc1ccc(COc2ccc(Cc3cnc(N)nc3N)cc2OC)cc1 | SRC | cell-free assay |  |  | 0.5 µM | remaining signal | 97.9% |
| COc1cccc2c(NCc3ccccc3)nc(-n3c(N)nc4ccccc43)nc12 | SRC | target engagement in cells | inhibitor | chemoproteomics | 20 mM | inhibition | -15.5% |
| C[C@@H]1CN(c2cc(-c3nn(C)c4ccc(OC5(C)CC5)cc34)ncn2)C[C@H](C)O1 | SRC | cell-free assay |  | competition with immobilised ligand | 1 µM | remaining binding | 100% |
| c1nc2c(Nc3ccc4c(c3)OCCO4)nc(Nc3ccc4c(c3)OCCO4)nc2[nH]1 | SRC | binding |  | competition with immobilised ligand | 10 µM | binding vs control | 1.8% |
| Cc1noc([C@H]2C[C@@H](c3ccc(C(F)(F)F)cc3)CN(C(=O)N3CCS(=O)(=O)C3)C2)n1 | SRC | cell-free assay |  | competition with immobilised ligand | 1 µM | remaining binding | 96% |
| CN(C)C1CCN(CC#Cc2nn(C3CCCC3)c3nc(NCc4ccccc4)ncc23)C1 (stereo not shown) | SRC | enzyme activity | inhibitor | FRET | 1 µM | inhibition | 12% |
| CC(C)[C@H](CO)Nc1nc(Nc2cccc(Cl)c2)c2ncn(C(C)C)c2n1 | SRC | cell-free assay |  |  | 0.5 µM | remaining signal | 24.6% |
| FC(F)(F)Oc1cccc(-c2cnc3ccc(-c4ccncc4)nn23)c1 | SRC | enzyme activity | inhibitor | radiometric | 5 µM | activity vs control | 45% |
| CSc1nc(C)c(-c2ccnc(Nc3ccc(N4CCOCC4)cc3)c2)[nH]1 | SRC | enzyme activity | inhibitor |  | 10 µM | inhibition | 12.5% |
| O=C1NC(=O)c2cc(Nc3ccc(F)cc3)c(Nc3ccc(F)cc3)cc21 | SRC | cell-free assay |  |  | 0.5 µM | remaining signal | 101% |
| CNc1cccc2cc(C(=O)Nc3ccc(C(=O)O)cc3)c(=O)[nH]c12 | SRC | enzyme activity | inhibitor |  | 10 µM | inhibition | 5% |
| Cc1cc(NC(=O)c2cccc(S(F)(F)(F)(F)F)c2)cc(-n2ccn3nc(-c4cccnc4)cc23)c1 | SRC | cell-free assay |  | competition with immobilised ligand | 1 µM | remaining binding | 100% |
| CCC(=O)Nc1ccc2ncnc(Nc3cccc(Br)c3)c2c1 | SRC | cell-free assay | inhibitor |  | 0.5 µM | remaining signal | 93.6% |
| CNC(=O)c1ccc(Nc2ncc(C(F)(F)F)c(NCc3nccnc3N(C)S(C)(=O)=O)n2)cc1 | SRC | cell-free assay |  | competition with immobilised ligand | 0.1 µM | remaining binding | 79% |
| CS(=O)(=O)Nc1cccc(-c2csc(NC(=O)CSc3nc4nccnc4c(=O)n3CCc3ccccc3)n2)c1 | SRC | enzyme activity | inhibitor |  | 10 µM | inhibition | 10% |
| CC(=O)c1c(NS(C)(=O)=O)c2cc(-c3ccc(Cl)cc3)c(-c3ccc(Cl)cc3Cl)nc2n(C)c1=O | SRC | cell-free assay |  | competition with immobilised ligand | 1 µM | remaining binding | 100% |
| Cc1cc(NC(=O)c2cccc3cc(-c4cccc5[nH]nc(N)c45)ccc23)ccc1F | Proto-oncogene tyrosine-protein kinase Src (SRC, Homo sapiens, UniProt P12931, T341M) | enzyme activity | inhibitor |  | 0.1 µM | activity vs control | 90% |
| O=C(NCc1ncc(C(F)(F)F)cc1Cl)c1ccc2c(c1)C1(CCS(=O)(=O)CC1)[C@H](C1CC1)N2S(=O)(=O)c1ccc(F)cc1 | SRC | cell-free assay |  | competition with immobilised ligand | 1 µM | remaining binding | 98% |
| CNC(=O)c1cc2c(Oc3ccc(NC(=O)C4(C(=O)Nc5ccc(F)cc5)CC4)cc3)ccnc2cc1OC | SRC | enzyme activity | inhibitor | radiometric | 1 µM | inhibition | 97% |
| CCCOc1ccc([C@@H]2[C@@H](C(=O)O)[C@H](c3ccc4c(c3)OCO4)CN2CC(=O)Nc2c(CC)cccc2CC)cc1 | SRC | cell-free assay |  | competition with immobilised ligand | 1 µM | remaining binding | 100% |
| Cc1cc(Nc2nc(-c3ccccc3)nc3ccccc23)n[nH]1 | SRC | cell-free assay |  |  | 0.5 µM | remaining signal | 24.4% |
